According to ChEMBL document CHEMBL1125626, “Synthesis and structure-activity relationship of new cephalosporins with amino heterocycles at C-7. Dependence of the antibacterial spectrum and beta-lactamase stability on the pKa of the C-7 heterocycle” (1991):
Values after ≈ are worked out from the molar mass of the structure shown.

Experiments:
Escherichia coli [1] = assay: Minimum inhibitory concentration against Escherichia coli DC2 (inoculum, 10e4 cfu per spot); type: functional
Procedure, shortened: (§1)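 MIC in µg/mL, determined in Jewell and Permain growth medium with spot inoculation at 10^4 cfu per spot. P99 is described as a constitutive type I lactamase producer.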

Escherichia coli [2] = assay: Minimum inhibitory concentration against Escherichia coli DCO (inoculum, 10e4 cfu per spot); type: functional; procedure, shortened: as §1
Escherichia coli [3] = assay: Minimum inhibitory concentration against Escherichia coli A8 (inoculum, 10e5 cfu per spot); type: functional
Procedure, shortened: (§2)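 MIC in µg/mL, determined in Jewell and Permain growth medium with spot inoculation at 10^5 cfu per spot.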

Enterobacter cloacae [4] = assay: Minimum inhibitory concentration against Enterobacter cloacae A13 (inoculum, 10e5 cfu per spot); type: functional; procedure, shortened: as §2
Enterobacter cloacae [5] = assay: Minimum inhibitory concentration against Enterobacter cloacae P99 (inoculum, 10e4 cfu per spot); type: functional; procedure, shortened: as §1
Klebsiella aerogenes [6] = assay: Minimum inhibitory concentration against Klebsiella aerogenes X5L (inoculum, 10e4 cfu per spot); type: functional; procedure, shortened: as §1
Klebsiella aerogenes [7] = assay: Minimum inhibitory concentration against Klebsiella aerogenes X6 (inoculum, 10e4 cfu per spot); type: functional; procedure, shortened: as §1
Klebsiella pneumoniae = assay: Minimum inhibitory concentration against Klebsiella pneumoniae A24 (inoculum, 10e5 cfu per spot); type: functional; procedure, shortened: as §2
Proteus mirabilis = assay: Minimum inhibitory concentration against Proteus mirabilis A18 (inoculum, 10e5 cfu per spot); type: functional; procedure, shortened: as §2
Pseudomonas aeruginosa = assay: Minimum inhibitory concentration against Pseudomonas aeruginosa A21 (inoculum, 10e5 cfu per spot); type: functional; procedure, shortened: as §2
Staphylococcus aureus [8] = assay: Minimum inhibitory concentration against Staphylococcus aureus A4 (inoculum, 10e5 cfu per spot); type: functional; procedure, shortened: as §2
Staphylococcus aureus [9] = assay: Minimum inhibitory concentration against Staphylococcus aureus A6 (inoculum, 10e5 cfu per spot); type: functional; procedure, shortened: as §2
Streptococcus pyogenes = assay: Minimum inhibitory concentration against Streptococcus pyogenes (inoculum, 10e5 cfu per spot) A1; type: functional; procedure, shortened: as §2
Serratia marcescens = assay: Minimum inhibitory concentration against Serratia marcescens A16 (inoculum, 10e5 cfu per spot); type: functional; procedure, shortened: as §2
Enterobacter cloacae [10] = assay: Minimum inhibitory concentration against Enterobacter cloacae P99 (inoculum, 10e4 cfu per spot)(type I lactamase producer); type: functional; procedure, shortened: as §1
Escherichia coli [11] = assay: Minimum inhibitory concentration against Escherichia coli X4 (inoculum, 10e4 cfu per spot)
Escherichia coli [12] = assay: Minimum inhibitory concentration against Escherichia coli TEM X3 (inoculum, 10e4 cfu per spot)(TEM I type lactamase producer)
Proteus vulgaris = assay: Minimum inhibitory concentration against Proteus vulgaris Pv9 (inoculum, 10e5 cfu per spot)

Row | Structure (SMILES) | MIC (Escherichia coli [1]) | MIC (Escherichia coli [2]) | MIC (Escherichia coli [3]) | MIC (Enterobacter cloacae [4]) | MIC (Enterobacter cloacae [5]) | MIC (Klebsiella aerogenes [6]) | MIC (Klebsiella aerogenes [7]) | MIC (Klebsiella pneumoniae) | MIC (Proteus mirabilis) | MIC (Pseudomonas aeruginosa) | MIC (Staphylococcus aureus [8]) | MIC (Staphylococcus aureus [9]) | MIC (Streptococcus pyogenes) | MIC (Serratia marcescens) | MIC (Enterobacter cloacae [10]) | MIC (Escherichia coli [11]) | MIC (Escherichia coli [12]) | MIC (Proteus vulgaris)
1 | CO[C@@]1(NC2=NCCN2)C(=O)N2C(C(=O)OC(c3ccccc3)c3ccccc3)=C(C)CSC21 (stereo not given in full) | > 256 µg/mL | > 256 µg/mL | > 256 µg/mL | > 256 µg/mL | > 256 µg/mL | > 256 µg/mL | > 256 µg/mL | > 256 µg/mL | > 256 µg/mL | > 256 µg/mL | > 256 µg/mL | > 256 µg/mL | > 256 µg/mL | > 256 µg/mL | > 256 µg/mL | > 256 µg/mL | > 256 µg/mL | 
2 | CO[C@@]1(Nc2nc3ccccc3[nH]2)C(=O)N2C(C(=O)OC(c3ccccc3)c3ccccc3)=C(COC(C)=O)CSC21 (stereo not given in full) | > 256 µg/mL | > 256 µg/mL | > 256 µg/mL | > 256 µg/mL | > 256 µg/mL | > 256 µg/mL | > 256 µg/mL | > 256 µg/mL | > 256 µg/mL | > 256 µg/mL | > 256 µg/mL | > 256 µg/mL | > 256 µg/mL | > 256 µg/mL | > 256 µg/mL | > 256 µg/mL | > 256 µg/mL | 
3 | CC1=C(C(=O)OC(c2ccccc2)c2ccccc2)N2C(=O)[C@@H](NC3=NC(C(N)=O)CN3)C2SC1 (stereo not given in full) | 2 µg/mL (≈ 4.07 µM) | 8 µg/mL (≈ 16.3 µM) | 32 µg/mL (≈ 65.1 µM) | > 256 µg/mL | 4 µg/mL (≈ 8.14 µM) | 16 µg/mL (≈ 32.5 µM) | 16 µg/mL (≈ 32.5 µM) | 16 µg/mL (≈ 32.5 µM) | > 256 µg/mL | > 256 µg/mL | > 256 µg/mL | > 256 µg/mL | > 256 µg/mL | > 256 µg/mL | 8 µg/mL (≈ 16.3 µM) | 8 µg/mL (≈ 16.3 µM) | 8 µg/mL (≈ 16.3 µM) | 
4 | CC(=O)OCC1=C(C(=O)OC(C)(C)C)N2C(=O)[C@@H](Nc3nc4cc([N+](=O)[O-])ccc4[nH]3)C2SC1 (stereo not given in full) | 8 µg/mL (≈ 16.3 µM) | 128 µg/mL (≈ 261 µM) | 40 µg/mL (≈ 81.7 µM) | 40 µg/mL (≈ 81.7 µM) | 64 µg/mL (≈ 131 µM) | > 200 µg/mL | > 200 µg/mL | 40 µg/mL (≈ 81.7 µM) | 40 µg/mL (≈ 81.7 µM) | > 200 µg/mL | 200 µg/mL (≈ 409 µM) | 1 µg/mL (≈ 2.04 µM) | 1 µg/mL (≈ 2.04 µM) | > 200 µg/mL | > 200 µg/mL | > 200 µg/mL | > 200 µg/mL | 
5 | CC(=O)OCC1=C(C(=O)OC(c2ccccc2)c2ccccc2)N2C(=O)[C@@H](Nc3nc4c(C)cccc4[nH]3)C2SC1 (stereo not given in full) | 0.25 µg/mL (≈ 0.44 µM) | 8 µg/mL (≈ 14.1 µM) | 16 µg/mL (≈ 28.1 µM) | ≥ 128 µg/mL | 32 µg/mL (≈ 56.3 µM) | ≥ 128 µg/mL | 16 µg/mL (≈ 28.1 µM) | 8 µg/mL (≈ 14.1 µM) | 8 µg/mL (≈ 14.1 µM) | ≥ 128 µg/mL | 8 µg/mL (≈ 14.1 µM) | 4 µg/mL (≈ 7.03 µM) | 8 µg/mL (≈ 14.1 µM) | ≥ 128 µg/mL | ≥ 128 µg/mL | 8 µg/mL (≈ 14.1 µM) | 32 µg/mL (≈ 56.3 µM) | ≥ 128 µg/mL

Other lines, results leading:

Row | MIC (Escherichia coli [1]) | MIC (Escherichia coli [2]) | MIC (Escherichia coli [3]) | MIC (Enterobacter cloacae [4]) | MIC (Enterobacter cloacae [5]) | MIC (Klebsiella aerogenes [6]) | MIC (Klebsiella aerogenes [7]) | MIC (Klebsiella pneumoniae) | MIC (Proteus mirabilis) | MIC (Pseudomonas aeruginosa) | MIC (Staphylococcus aureus [8]) | MIC (Staphylococcus aureus [9]) | MIC (Streptococcus pyogenes) | MIC (Serratia marcescens) | MIC (Enterobacter cloacae [10]) | MIC (Escherichia coli [11]) | MIC (Escherichia coli [12]) | MIC (Proteus vulgaris) | Structure (SMILES)
6 |  | 8 µg/mL (≈ 17.7 µM) | 2 µg/mL (≈ 4.42 µM) |  | 1 µg/mL (≈ 2.21 µM) | 2 µg/mL (≈ 4.42 µM) | 1 µg/mL (≈ 2.21 µM) | 2 µg/mL (≈ 4.42 µM) | > 256 µg/mL | > 256 µg/mL | > 256 µg/mL | > 256 µg/mL | 128 µg/mL (≈ 283 µM) | 32 µg/mL (≈ 70.7 µM) | 8 µg/mL (≈ 17.7 µM) | 1 µg/mL (≈ 2.21 µM) | 1 µg/mL (≈ 2.21 µM) |  | Cn1nnnc1SCC1=C(C(=O)OC(C)(C)C)N2C(=O)[C@@H](NC3=NCCN3)C2SC1 (stereo not given in full)
7 | 0.06 µg/mL (≈ 0.107 µM) | 1 µg/mL (≈ 1.78 µM) | 8 µg/mL (≈ 14.3 µM) | > 256 µg/mL | 1 µg/mL (≈ 1.78 µM) | 128 µg/mL (≈ 228 µM) | 2 µg/mL (≈ 3.57 µM) | 16 µg/mL (≈ 28.5 µM) | 32 µg/mL (≈ 57.1 µM) | > 256 µg/mL | 32 µg/mL (≈ 57.1 µM) | 4 µg/mL (≈ 7.13 µM) | 2 µg/mL (≈ 3.57 µM) | > 256 µg/mL | > 256 µg/mL | 0.5 µg/mL (≈ 0.892 µM) | 4 µg/mL (≈ 7.13 µM) |  | CC(=O)OCC1=C(C(=O)OC(c2ccccc2)c2ccccc2)N2C(=O)[C@@H](Nc3nc4cscc4[nH]3)C2SC1 (stereo not given in full)
8 | 2 µg/mL (≈ 3.64 µM) | 2 µg/mL (≈ 3.64 µM) | 4 µg/mL (≈ 7.28 µM) | > 256 µg/mL | 4 µg/mL (≈ 7.28 µM) | 8 µg/mL (≈ 14.6 µM) | 8 µg/mL (≈ 14.6 µM) | 16 µg/mL (≈ 29.1 µM) | > 256 µg/mL | > 256 µg/mL | > 256 µg/mL | > 256 µg/mL | 64 µg/mL (≈ 116 µM) | 16 µg/mL (≈ 29.1 µM) | 8 µg/mL (≈ 14.6 µM) | 4 µg/mL (≈ 7.28 µM) | 4 µg/mL (≈ 7.28 µM) |  | CC1=C(C(=O)OC(c2ccccc2)c2ccccc2)N2C(=O)[C@@H](NC3=NC(c4ccc(C#N)cc4)CN3)C2SC1 (stereo not given in full)
